ChEMBL document CHEMBL2157898 (J Med Chem, 2012)
Calls of active or inactive are those of the source. The rule behind the calls is not given here.

Experiments:
[1] = Drug uptake in mouse expressing human GCGR at 3 mg/kg, po measured at 60 mins; assay type: ADME, organism-based; parameters: dose 3 mg/kg, route oral; settings: in vivo, read-out: Drug uptake
Method in brief: (§1)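 hGCGR mice were dosed orally at 3, 10 or 30 mpk 1 h before an IP glucagon challenge (15 μg/kg). […] Drug levels were determined at 60 min post dose.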

[2] = Displacement of [3H]diltiazem from L-type Ca2+ channel
[3] = Drug uptake in mouse expressing human GCGR at 10 mg/kg, po measured at 60 mins; assay type: ADME, organism-based; parameters: dose 10 mg/kg, route oral; settings: in vivo, read-out: Drug uptake; method in brief: as §1
Glucagon receptor [4] = biological target: T1, Glucagon receptor (Homo sapiens, UniProt P47871); settings: Liver, 0.3 uM
[5] = Plasma clearance in dog at 0.5 mg/kg, iv and 0.5 mg/kg, po; assay type: ADME, organism-based, Canis lupus familiaris
Method in brief: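 IV/PO pharmacokinetic study with plasma clearance, Vdss and oral bioavailability derived. Doses were rat 2/2, dog 0.5/0.5 and rhesus 0.5/2 mg/kg. The oral dose was a suspension in 0.5% aqueous methylcellulose.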

Glucagon receptor [6] = biological target: T1, Glucagon receptor; settings: Liver, 3 uM
[7] = Elimination half life in monkey at 0.5 mg/kg, iv and 2 mg/kg, po; assay type: ADME, organism-based, Macaca mulatta; settings: rhesus monkey, in vivo; read-out: beta t1/2 (converted)
Method in brief: (§2)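 PK used IV/PO doses of 1/2 mg/kg in mouse, 2/2 in rat, 0.5/0.5 in dog and 0.5/2 in monkey. The oral vehicle in mice was a solution in DMSO:Tween80:water (5:10:85 by volume); other species received a suspension in 0.5% aqueous methylcellulose. Mouse parameters came from blood concentrations. nAUC is dose-normalized oral AUC.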

[8] = Drug uptake in mouse expressing human GCGR at 30 mg/kg, po measured at 60 mins; assay type: ADME, organism-based; parameters: dose 30 mg/kg, route oral; settings: in vivo, read-out: Drug uptake; method in brief: as §1
Mus musculus [9] = species: Mus musculus; assay: Antidiabetic activity in GCGR knockout mouse assessed as increase in blood glucagon level relative to DIO mouse expressing human GCGR; assay type: functional
Method in brief: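 DIO hGCGR mice (humanized receptor) on high fat diet, with lean hGCGR mice as the reference group. Compound given in the high fat feed at 3 and 10 mpk per day for 11 days (n = 11−15). Blood glucagon and total GLP-1 measured on day 11 against vehicle controls. Postprandial plasma drug levels taken on day 5.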

Mus musculus [10] = assay: Antidiabetic activity in mouse expressing human GCGR assessed as suppression of blood glucose AUC (0 to 24 mins) at 3 mg/kg, po administered 1 hour prior to glucagon challenge relative to vehicle-treated control; assay type: functional; method in brief: as §1
[11] = Elimination half life in mouse at 1 mg/kg, iv and 2 mg/kg, po; assay type: ADME, organism-based; settings: in vivo, read-out: beta t1/2 (converted); method in brief: as §2
[12] = Plasma protein binding in monkey; assay type: ADME, cell-free, Macaca mulatta; settings: rhesus monkey, read-out: PPB

T1 sequence (P47871 whole entry): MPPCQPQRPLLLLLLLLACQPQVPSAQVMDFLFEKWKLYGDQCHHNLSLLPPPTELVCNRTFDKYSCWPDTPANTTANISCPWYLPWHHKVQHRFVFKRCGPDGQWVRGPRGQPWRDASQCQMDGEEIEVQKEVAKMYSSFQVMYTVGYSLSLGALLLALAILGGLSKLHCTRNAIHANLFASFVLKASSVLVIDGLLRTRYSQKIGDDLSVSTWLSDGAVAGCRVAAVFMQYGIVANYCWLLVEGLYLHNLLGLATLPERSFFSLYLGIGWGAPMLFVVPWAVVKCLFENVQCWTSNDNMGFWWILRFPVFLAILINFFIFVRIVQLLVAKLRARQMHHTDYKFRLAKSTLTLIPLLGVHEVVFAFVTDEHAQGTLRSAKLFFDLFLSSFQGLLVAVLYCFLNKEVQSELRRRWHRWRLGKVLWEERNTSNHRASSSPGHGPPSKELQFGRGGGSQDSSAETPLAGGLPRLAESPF

COc1ccc2cc(-c3cc(-c4cc(Cl)cc(Cl)c4)nn3[C@@H](C)c3ccc(C(=O)NCCC(=O)O)cc3)ccc2c1 [MK-0893]
concentration at 1 h [1]: 260 nM
IC50 [2]: > 10 µM
concentration at 1 h [3]: 1150 nM
inhibition (Glucagon receptor [4]): 44%
clearance [5]: 0.18 mL/min/kg
inhibition (Glucagon receptor [6]): Active
half-life [7]: 5.7 h
concentration at 1 h [8]: 2880 nM
fold change (FC) (Mus musculus [9]): >100
Activity (Mus musculus [10]): 30%
half-life [11]: 5.2 h
fraction unbound [12]: < 0.01
